Source: PubChem BioAssay
An excerpt weighted towards active compounds, which were near 1.2% of everything screened.
Rin1-Abl PPI inh – human Rin1-Abl interaction inhibition | TR-FRET Rin1/Abl binding, biochemical | hit rate 0.4% among 360,000 | P00519+Q13671 | inhibition, % at 7.35 µM; in the data active = inhibition above about 5%, passing the limit was not always enough
ARFGAP1 inhibitor – rat ARFGAP1 inhibition | Q62848 | Arfgap1-stimulated ARF1 GTP hydrolysis, GDP FP detection | inhibition, % at 16.5 µM | hit rate 0.26% among 360,000 | AID 651572;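 active = inhibition above a per-plate limit, mean inhibition of low control wells plus 3 SD, cut at about 25% in these data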
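Material: rat Arfgap1 GAP domain (His6, aa 1-136), purified enzyme. Also added: human ARF1(Δ1-17)-GTP substrate. Compound dosing: 16.5 µM single point, 1.26% DMSO. Timing: enzyme reaction 120 min at 25 °C after 20 min preincubation. Signal: GDP detection by fluorescence polarization. Read-out basis: percent inhibition of GAP-stimulated GDP formation, scaled between DMSO and no-Arfgap1 medians.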
GalR3 antag – human GalR3 antagonism; O60755; HEK293 GalR3-CNG cAMP membrane potential fluorescence; galR3 body fused to GalR1 C-terminus; inhibition, % at 3 µM; hit rate 0.44% among 360,000; AID 651719;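 active = inhibition above the screen-wide average plus 3 SD, cut at about 13% in these data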;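 also: forskolin and galanin both at EC90 stimulate the cells; cAMP rise reported by CNG channel membrane potential dye signal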
ASAP1 inh – blocks human ASAP1-stimulated Arf1 GTP hydrolysis; Q9ULH1; GDP FP detection; AID 624377; inhibition, % at 16.5 µM; hit rate 0.19% among 360,000; in the data active = inhibition above about 25%
Rin1 Abl conf – Rin1-Abl interaction inhibition confirmation. shares compounds with Rin1-Abl PPI inh. TR-FRET Rin1-Abl binding, purified proteins. inhibition, % at 7.35 µM. hit rate 49% among 1,300. AID 602124
GFP quench – quenches GFP fluorescence, counter-screen for Rin1-Abl inhibitors | inhibitors/quenchers counterscreen | AID 602125 | shares compounds with Rin1-Abl PPI inh | inhibition, % at 6.75 µM | hit rate 8.5% among 1,300;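 also: ABL1-eGFP fusion protein alone without its partner RIN1-SBP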
GFP quench DR – quenches GFP in dose response, Rin1-Abl counter-screen; IC50, µM; 230 tested, under 10 active; shares compounds with Rin1-Abl PPI inh; GFP fluorescence interference/quenching counterscreen; call rule not given here;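 also: ABL1-eGFP fusion protein alone without its RIN1 binding partner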
Large screens that a line does not name were inactive (follow-up assays come after a bar, where shown). Rule as the data show it, unless noted: active = inhibition above about 6.5%; inactive = the rest.

Cc1cc(O)cc(=O)n1-c1cccc(C(F)(F)F)c1	none (no result: Rin1-Abl PPI inh)
COc1ccc(CNC(=O)c2ccc(NC(=O)CC3SC(N4CCCC4)=NC3=O)cc2)cc1 (stereo not given)	Rin1-Abl PPI inh 7.8 | Rin1 Abl conf 7.5 | GFP quench inactive
CC(C)c1nc2oc3c(=O)[nH]cnc3c2c2c1CCC2	Rin1-Abl PPI inh 7.8 | Rin1 Abl conf 12.9 | GFP quench inactive
CCCN1C(=O)c2n[nH]c(C)c2C1c1ccc2c(c1)OCO2 (stereo not given)	none (no result: Rin1-Abl PPI inh)
CC(C)(C)OC(=O)N1CCC[C@@H]1C(=O)N1CCC[C@H]1C(=O)NCc1ccccc1	none (no result: Rin1-Abl PPI inh)
Cc1ccc(C(=O)Nc2ccc(O)cc2C(=O)O)cc1C	Rin1-Abl PPI inh 27 | Rin1 Abl conf 16 | GFP quench inactive
O=S1(=O)c2ccc(Br)cc2OCCC2CCCCN21 (stereo not given)	none (no result: Rin1-Abl PPI inh)
C#CCNC(=O)C[C@H]1C[C@@]2(C(=O)OC)C(=C[C@H](C(C)(C)C)O[C@@H]2C)N(Cc2ccc3c(c2)OCO3)C1=O	none (no result: Rin1-Abl PPI inh)
CCOC(=O)C1CCCN(C(=O)c2cn(C)c(=O)c3cc(OC)c(OC)cc23)C1 (stereo not given)	Rin1-Abl PPI inh 25.4 | Rin1 Abl conf 32.3 | GFP quench inactive | GFP quench DR inactive
COC(=O)C1=C(O)/C(=C\c2ccc(CNS(=O)(=O)c3ccccc3)o2)N=C1C	Rin1-Abl PPI inh 6.0 | Rin1 Abl conf inactive | GFP quench inactive
O=C(COc1ccc(F)cc1)NCC1(N2CCOCC2)CCCCC1	Rin1-Abl PPI inh 11.0 | Rin1 Abl conf inactive | GFP quench inactive
COc1cc(OC)c(-c2c3cc(O)c(=O)cc-3oc3cc(O)c(O)cc23)cc1OC	Rin1-Abl PPI inh 62 | Rin1 Abl conf 73 | GFP quench inactive | GFP quench DR inactive
CC(Nc1cccc2ccccc12)C(=O)N/N=C/c1ccccn1 (stereo not given)	Rin1-Abl PPI inh 11.2 | Rin1 Abl conf inactive | GFP quench inactive
COC(=O)CCN(Cc1ccc(OC)cc1OC)S(=O)(=O)c1ccccc1Br	none (no result: Rin1-Abl PPI inh)
CCC(C)NS(=O)(=O)c1ccc(S(=O)(=O)N(CC(=O)Nc2ccccc2)Cc2ccco2)cc1 (stereo not given)	Rin1-Abl PPI inh 4.8 | Rin1 Abl conf inactive | GFP quench inactive
COc1ccc(-n2c(Cc3cccn3C)nnc2SCC(=O)Nc2cccc(NC(C)=O)c2)cc1	Rin1-Abl PPI inh 9.1 | Rin1 Abl conf inactive | GFP quench inactive
CCc1c(-c2ccccc2Br)ncn1CCc1ccccc1OC	none (no result: Rin1-Abl PPI inh)
COc1cc(CNC2CCCC2)c(Br)cc1OC1CCCC1	none
Cn1cnc2c1c(=O)n(Cc1ccc(F)cc1Cl)c(=O)n2C	Rin1-Abl PPI inh 7.6 | Rin1 Abl conf inactive | GFP quench inactive
CC(=O)N(Cc1ccccc1)c1nccs1	none (no result: Rin1-Abl PPI inh)
CCOC(=O)C1CCCN(Cc2ccccc2OCC)C1 (stereo not given)	Rin1-Abl PPI inh 9.4 | Rin1 Abl conf inactive | GFP quench inactive
CC(=O)OCC(=O)C12OC(C)(C)OC1CC1C3CC=C4CC(O)CCC4(C)C3CCC12C (stereo not given)	Rin1-Abl PPI inh 12 | Rin1 Abl conf inactive | GFP quench inactive
CC(=O)Nc1cnn(Cc2ccc(Br)cc2)c1	none
COc1ccc2c(c1)[C@@]1(OCCC=C[C@H]1C)C(=O)N2Cc1ccccc1C(F)(F)F	none (no result: Rin1-Abl PPI inh)
CC(=O)Nc1ccc(NC(=O)CSc2nnc(-c3ccco3)o2)cc1	none
COc1cc(CNCCc2ccc(F)cc2)ccc1OCc1ccc(Cl)nc1	Rin1-Abl PPI inh 12 | Rin1 Abl conf 11 | GFP quench inactive
CC(=O)c1ccc2c(c1)C1C=CCC1C(C(=O)O)N2 (stereo not given)	Rin1-Abl PPI inh 14 | Rin1 Abl conf 13 | GFP quench 43
COC(=O)[C@]12C[C@H](CC(=O)NCc3ccc(OC)c(OC)c3)C(=O)N(Cc3ccccc3)C1=C[C@H](C(C)(C)C)O[C@@H]2C	none (no result: Rin1-Abl PPI inh)
Cc1[nH]c2ccccc2c1CC(=O)Nc1ccc(Nc2cccnc2)c(-c2ccc(C(C)(C)C)cc2)c1	none (no result: Rin1-Abl PPI inh)
COC(=O)C1=C(C)N(Cc2ccccc2C(F)(F)F)C(=NCC2CC2)NC1c1cccc(F)c1 (stereo not given)	none (no result: Rin1-Abl PPI inh)
CCNCc1ccc(OCc2ccccc2F)c(OC)c1	none
CCOC(=O)NC(=O)COC(=O)CCCc1nc2ccccc2s1	Rin1-Abl PPI inh 5.4 | Rin1 Abl conf inactive | GFP quench inactive
O=C(C(Cl)Cl)N1CCN(Cc2ccc3c(c2)OCO3)CC1	Rin1-Abl PPI inh 6.9 | Rin1 Abl conf inactive | GFP quench inactive
Cc1cc(Oc2ccc(=O)n(C)n2)nc(SCCOc2ccccc2)n1	Rin1-Abl PPI inh 33.2 | Rin1 Abl conf inactive | GFP quench inactive
COc1cc(CNCc2ccccc2)c(Br)cc1OC1CCCC1	Rin1-Abl PPI inh 8.8 | Rin1 Abl conf inactive | GFP quench inactive
Cc1cccc(C(=O)Nc2cccc(C(=O)N/N=C/c3ccccn3)c2)c1	Rin1-Abl PPI inh 19.0 | Rin1 Abl conf inactive | GFP quench inactive
N#Cc1ccsc1NC(=O)CN1CCN(c2ccc(O)cc2)CC1	Rin1-Abl PPI inh 10 | Rin1 Abl conf inactive | GFP quench inactive
O=C(Cc1ccc(NC(=O)C2CCCN(C(=O)C3CC3)C2)cc1)Nc1ccc(C(=O)N2CCOCC2)cc1 (stereo not given)	none
CCCCN(C)C(=O)c1ccc(Nc2nc(C(N)Cc3ccc(C(F)(F)F)cc3)cs2)nc1 (stereo not given)	Rin1-Abl PPI inh 8.1 | Rin1 Abl conf inactive | GFP quench inactive
C[C@@H]1C=CCCO[C@]12C(=O)N(CC1CC1)c1ccccc12	none (no result: Rin1-Abl PPI inh)
O=C(Cc1ccc(NC(=O)C2CCN(C(=O)C3CCCC3)CC2)cc1)Nc1cccc(C(=O)N2CCCCC2)c1	Rin1-Abl PPI inh 17.2 | Rin1 Abl conf 16.8 | GFP quench inactive | GFP quench DR inactive
COC(=O)[C@]12CCCCC=C1N(Cc1ccc3c(c1)OCO3)C(=O)[C@H](CC(=O)NCC13CC4CC(CC(C4)C1)C3)C2	none (no result: Rin1-Abl PPI inh)
CN1CCCCC(NC(=O)c2c(F)cccc2F)C1=O (stereo not given)	none (no result: Rin1-Abl PPI inh)
O=C(Nc1ccn(C2CCC(CO)O2)c(=O)n1)c1ccccc1 (stereo not given)	Rin1-Abl PPI inh 65.0 | Rin1 Abl conf 55.6 | GFP quench inactive
COC(=O)c1cc2c(c3c4cc(F)ccc4n(S(=O)(=O)c4ccccc4)c13)C(=O)N(Cc1ccccc1)C2	none (no result: Rin1-Abl PPI inh)
